# Source: PubChem (Broad Institute)
# IDH1 R132H inh = inhibitors of human IDH1 R132H. IDH1 R132H reductase, diaphorase/resazurin fluorescence, 60 min. inhibition, % at 10 µM. 0.18% of 70,000 active; in the data active = inhibition above about 34%; inconclusive = no clear call, values can overlap the other calls; inactive = below about 11%;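 also: 0% = DMSO and 100% = no enzyme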
# Target sequence (O75874 whole entry R132H): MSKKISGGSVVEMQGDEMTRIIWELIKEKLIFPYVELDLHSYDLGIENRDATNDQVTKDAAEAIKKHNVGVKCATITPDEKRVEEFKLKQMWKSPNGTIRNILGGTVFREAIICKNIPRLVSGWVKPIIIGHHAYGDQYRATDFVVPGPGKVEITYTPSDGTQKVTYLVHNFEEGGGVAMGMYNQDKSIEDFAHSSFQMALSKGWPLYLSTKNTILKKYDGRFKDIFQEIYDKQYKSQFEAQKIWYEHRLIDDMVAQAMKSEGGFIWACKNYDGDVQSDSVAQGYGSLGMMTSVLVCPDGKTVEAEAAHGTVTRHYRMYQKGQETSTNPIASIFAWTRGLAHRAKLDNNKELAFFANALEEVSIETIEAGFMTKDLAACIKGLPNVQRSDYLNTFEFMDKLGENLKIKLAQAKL
# T cruzi growth-1 = inhibitors of T. cruzi proliferation. inhibition, % at 8.34 µM. 5.9% of 77,000 active. AID 624255. T. cruzi beta-gal in NIH3T3, GalScreen luminescence, 90 h;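 active = mean inhibition above about 93%, with at least 55% of replicates each passing it, limit read from the data, passing the limit was not always enough; inconclusive = only one of those two conditions holds; inactive = neither condition holds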
# KDM4C inh = KDM4C (human) demethylase inhibition | Q9H3R0 | GST-KDM4C 2-372, H3K9me3 peptide, LANCE TR-FRET | inhibition, % at 12.5 µM | 0.15% of 96,000 active | AID 720574;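 active = mean replicate inhibition above about 25%, with at least 55% of replicates also reaching it, limit read from the data, passing the limit was not always enough; inconclusive = only one of those two conditions met; inactive = neither condition met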
#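 Compound: one test concentration per compound; Material: GST-GASC-1 enzyme fragment 2-372; Amount: GASC-1 enzyme at 10 nM final in reaction; Also added: H3K9me3 peptide substrate, Fe(II), 2-oxoglutarate; Technique: LANCE TR-FRET; Times: 30 min demethylation and 1 h detection at room temperature.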
# T cruzi growth-2 = Trypanosoma cruzi proliferation inhibition. shares compounds with T cruzi growth-1. T. cruzi beta-gal in NIH3T3, GalScreen luminescence, 90 h. inhibition, % at 8.35 µM. 72% of 5,600 active. AID 651739;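 active = mean replicate inhibition above about 95% and at least 55% of replicates individually reaching it, limit read from the data; inconclusive = only one of the two criteria is met; inactive = neither criterion is met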
# T cruzi growth-3 = inhibitors of T. cruzi proliferation | shares compounds with T cruzi growth-1 | AID 651740 | T. cruzi beta-gal in NIH3T3, GalScreen luminescence, 90 h | 21% of 5,600 active | inhibition, % at 2.09 µM;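 active = mean inhibition above about 95%, with at least 55% of replicates also reaching it, limit read from the data; inconclusive = meets just one of the two conditions; inactive = meets neither condition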;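 also: plate controls were neutral control median for no effect and positive control median for full effect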
# 3T3 cytotox = kills mouse NIH/3T3 fibroblasts | shares compounds with T cruzi growth-1 | NIH/3T3 viability, CellTiter-Glo ATP luminescence, 90 h | cytotoxicity (signal decrease), % at 8.35 µM | 14% of 5,600 active | AID 651742;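 active = mean signal decrease across replicates above about 35% based on untreated-well scatter, with enough replicates individually passing, limit read from the data; inconclusive = no rule stated though some were filed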;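 also: 0% = median of neutral control wells and 100% = median of positive control wells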
# 3T3 cytotox 2 = cytotoxicity in mouse NIH/3T3 fibroblasts; shares compounds with T cruzi growth-1; NIH/3T3 viability, CellTiter-Glo ATP luminescence, 90 h; inhibition, % at 24.9 µM; 56% of 5,600 active; AID 651744;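 active = mean loss of cell viability signal at or above a set limit, and enough replicates individually reaching it; inconclusive = meets only the mean limit or only the replicate share; inactive = meets neither condition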;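 also: 0% = median of neutral control wells and 100% = median of positive control wells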
# * hit, by the source's call; ? = inconclusive; . = no result shown. This excerpt belongs to a sample that is enriched for hits.
SMILES,IDH1 R132H inh,T cruzi growth-1,KDM4C inh,T cruzi growth-2,T cruzi growth-3,3T3 cytotox,3T3 cytotox 2
C[C@@H]1CN([C@H](C)CO)C(=O)c2cc(NC(=O)Nc3cccc4ccccc34)ccc2O[C@H]1CN(C)Cc1ccccc1,0,54,-2,.,.,.,.
C[C@H](CO)N1C[C@H](C)[C@@H](CN(C)Cc2ccc3c(c2)OCO3)OCCCC[C@H](C)Oc2ccc(NC(=O)Nc3ccc4c(c3)OCO4)cc2C1=O,.,91,1,.,.,.,.
COc1ccccc1NC(=O)CSc1nnc(-c2ccc(Br)cc2)n1C,0,.,.,.,.,.,.
O=C(C[C@H]1CC[C@H]2[C@@H](COC[C@H](O)CN2Cc2cccc(Cl)c2)O1)N1CCCCC1,.,122*,2,78,30,0,10
N#CC(Cc1ccc(O)cc1)c1ccc(O)cc1 (stereo unspecified),0,.,.,.,.,.,.
N#Cc1c(NC(=O)Cn2c(=O)oc3ccccc32)sc2c1CCCC2,1,.,.,.,.,.,.
C[C@H](CO)N1C[C@H](C)[C@@H](CN(C)S(=O)(=O)c2cccc(F)c2)Oc2ncc(C#CC3CCCCC3)cc2C1=O,0,.,.,.,.,.,.
CC(C)CC#Cc1cnc2c(c1)C(=O)N([C@@H](C)CO)C[C@@H](C)[C@H](CN(C)C(=O)Nc1cc(F)ccc1F)O2,1,115*,0,101*,100*,13,74*
C[C@@H]1CCCCO[C@H](CN(C)CC2CCCCC2)[C@H](C)CN([C@H](C)CO)C(=O)c2cc(NC(=O)Nc3ccccc3)ccc2O1,.,?,-2,102*,90,28,105*
OC[C@@H]1Nc2ccc(C#Cc3ccc(F)cc3)cc2[C@H]2[C@@H]1CCN2Cc1ccc2c(c1)OCO2,.,142*,0,109*,108*,41*,104*
C[C@@H]1CN([C@@H](C)CO)C(=O)c2cc(N(C)C)ccc2O[C@@H]1CN(C)Cc1ccc(Cl)c(Cl)c1,0,75,1,.,.,.,.
CCN(CC(=O)Nc1cccc(Cl)c1C)S(=O)(=O)c1ccc(C)cc1,-1,.,.,.,.,.,.
COc1ccc(N(CC(=O)Nc2cc(C)ccc2C)S(C)(=O)=O)cc1OC,0,.,.,.,.,.,.
Cc1cc(Cl)ccc1OCC(=O)Nc1cccc(NC(=O)c2ccccc2C)c1,1,.,.,.,.,.,.
Cc1ccc(OCC(O)CNc2ccc(Br)c(C(F)(F)F)c2)cc1C (stereo unspecified),1,.,.,.,.,.,.
C[C@@H]1CN([C@@H](C)CO)S(=O)(=O)c2ccc(C#Cc3cccnc3)cc2O[C@H]1CN(C)C(=O)Nc1ccc2c(c1)OCO2,2,94,-1,.,.,.,.
CN(C)CC#Cc1ccc([C@@H]2[C@@H](CO)N3CCCCN(C(=O)Nc4ccccc4F)C[C@@H]23)cc1,.,34,5,.,.,.,.
C[C@@H]1CCCCO[C@@H](CN(C)CC2CCCCC2)[C@@H](C)CN([C@@H](C)CO)C(=O)c2cc(NS(=O)(=O)c3ccc(Cl)cc3)ccc2O1,.,64,-2,.,.,.,.
CC(C)CC#Cc1ccc2c(c1)O[C@@H](CN(C)C(=O)C1CCCCC1)[C@@H](C)CN([C@@H](C)CO)S2(=O)=O,0,113*,5,?,?,2,105*
COc1cccc(-c2ccc([C@@H]3[C@H](CO)N4CCCCN(C(=O)NC(C)C)C[C@@H]34)cc2)c1,.,102*,-1,105*,51,-3,48*
O=C(N/N=C/c1cc(I)cc(I)c1O)c1ccccc1O,0,.,.,.,.,.,.
C[C@H]1CN([C@@H](C)CO)C(=O)c2cccc(NC(=O)CCCCCC(=O)Nc3ccccc3N)c2O[C@H]1CN(C)S(=O)(=O)c1ccc(Cl)cc1,.,101*,-3,106*,76,-2,5
CO[C@H]1CN(C)C(=O)c2ccc(NC(=O)NC(C)C)cc2OC[C@H](C)N(C(=O)CC2CC2)C[C@@H]1C,.,.,0,.,.,.,.
Cc1ccccc1OCC(=O)Nc1cccc(NC(=O)C(C)C)c1,0,.,.,.,.,.,.
O=C(C[C@H]1CC[C@H](NS(=O)(=O)c2ccc(F)cc2)[C@@H](CO)O1)NC1CCC1,0,-21,9,.,.,.,.
SMILES,IDH1 R132H inh,T cruzi growth-1,KDM4C inh,T cruzi growth-2,T cruzi growth-3,3T3 cytotox,3T3 cytotox 2
Cc1ccc(S(=O)(=O)N(C)C[C@H]2Oc3ccc(NS(=O)(=O)c4ccc(Cl)cc4)cc3C(=O)N([C@H](C)CO)C[C@H]2C)cc1,7,100*,0,96*,13,28,36*
O=C(CN1CCOCC1)N1CCCCN2[C@H](CO)[C@@H](c3ccc(/C=C/c4ccccc4)cc3)[C@@H]2C1,.,56,1,.,.,.,.
C[C@@H]1CCCCO[C@H](CN(C)C(=O)C2CCCCC2)[C@H](C)CN([C@@H](C)CO)C(=O)c2cc(NC(=O)CCCCCC(=O)Nc3ccccc3N)ccc2O1,.,102,0,.,.,.,.
C[C@H](CO)N1C[C@H](C)[C@H](CN(C)S(=O)(=O)c2ccc(Cl)cc2)OCCCC[C@H](C)Oc2ccc(NS(=O)(=O)c3ccc(F)cc3)cc2C1=O,-2,106,0,.,.,.,.
C[C@H](CO)N1C[C@H](C)[C@@H](CN(C)C(=O)C2CC2)Oc2cc(C#Cc3ccncc3)ccc2S1(=O)=O,.,123*,0,-15,17,-10,62*
O=C(Nc1cccc(F)c1)N1CCCCN2[C@@H](CO)[C@H](c3ccc(-c4ccccc4F)cc3)[C@@H]2C1,.,110*,-1,99*,85,82*,107*
CC(C)CC#Cc1ccc2c(c1)O[C@@H](CN(C)C(=O)c1ccccc1)[C@@H](C)CN([C@H](C)CO)S2(=O)=O,0,.,-6,.,.,.,.
O=S(=O)(c1ccccc1)N1CCCCN2[C@H](CO)[C@H](c3ccc(-c4ccccc4)cc3)[C@@H]2C1,.,104*,1,100*,84,-5,49*
COC(=O)Nc1scc(-c2ccccc2)c1C(=O)NCc1ccco1,0,.,.,.,.,.,.
COc1ccc(NC(=O)c2ccc(OC(C)C(=O)O)cc2)cc1Cl (stereo unspecified),0,.,.,.,.,.,.
COCC(=O)N1CCCCN2[C@H](CO)[C@@H](c3ccc(C#Cc4ccccc4)cc3)[C@@H]2C1,.,29,0,.,.,.,.
CS(=O)(=O)N(CC(=O)Nc1ccccc1Br)c1cc(Cl)c(Cl)cc1Cl,0,.,.,.,.,.,.
Nc1cc(N)nc(SCC(=O)N(c2ccccc2)c2ccccc2)n1,0,.,.,.,.,.,.
